Source: PubChem
Shown are actives, neighbours in structure and some others; about 3.9% of the full set was active somewhere.
NF-kB expr up: compounds increasing NF-kB expression in human neuronal cells | NF-kB reporter expression; hits give high values | fold change at 12.5 µM | hit rate 1.6% among 190,000 | AID 1239; in the data active = fold change above about 3.3
Pf gamet viab: kills late stage P. falciparum gametocytes. P. falciparum stage V gametocytes, ATP luminescence, 24 h. inhibition, % at 10.9 µM. hit rate 0.065% among 150,000. AID 743093;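 active = inhibition above the mean plus 3 SD of compounds within the control limits, set per campaign, cut at about 38% in these data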;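 note: 0% = DMSO wells and 100% = medium only without gametocytes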
STAT1 activator: increases IFN-gamma driven STAT1 reporter signal; NIH 3T3 STAT1-luciferase reporter, luminescence; 100% = IFN-gamma alone, no compound; activation (% of control), % at 5.5 µM; hit rate 2.6% among 200,000;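 active = activation above the screen-wide mean activation plus 3 SD, cut at about 130% in these data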;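 note: raw ratio to IFN-gamma control signal so 100% means no change and 0% no light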
STAT1 inh: reduces IFN-gamma driven STAT1 reporter signal | NIH 3T3 STAT1-luciferase reporter, luminescence | inhibition, % at 5.5 µM | hit rate 0.35% among 200,000;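 active = inhibition above a set limit, the mean inhibition across all tested compounds plus 3 SD, cut at about 34% in these data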;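 note: 0% = IFN-gamma with DMSO and 100% = IFN-gamma with 300 µM nifuroxazide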
STAT3 activator: STAT3 signaling activation; U3A cells, IL-6 STAT3-luciferase reporter, luminescence; 100% = signal with IL-6 EC80 alone; activation (% of control), % at 5.6 µM; hit rate 0.91% among 190,000;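 active = activation above the screen-wide mean of compound activation plus 3 SD, cut at about 130% in these data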;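 note: 0% = background luminescence of wells with medium and substrate only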
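Test system: human U3A cells carrying STAT3-luciferase construct; control set: IL-6-only wells as 100% reference; timing: compound pre-incubation 1 h before IL-6, then 6 h stimulation at 37 °C; also added: IL-6 stimulus at 33 ng/mL final; evaluation: % activation versus median of IL-6-stimulated wells; detection: reporter luminescence signal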
APP 5'UTR act: activates APP 5'UTR luciferase reporter; SH-SY5Y APP 5'UTR luciferase reporter, luminescence; zero percent = DMSO vehicle wells; activation, % at 2 µM; hit rate 1% among 190,000; AID 1276;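 active = activation above a set limit, based on mean plus 3 SD of controls, cut at about 140% in these data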
* hit, by the source's call; · = no result given.

SMILES	NF-kB expr up	Pf gamet viab	STAT1 activator	STAT1 inh	STAT3 activator	APP 5'UTR act
Cc1ccc(NC(=O)c2ccc3ccccc3n2)cc1S(=O)(=O)N(C)C	1.4	5	134*	-36	106	73
Nc1[nH]nc2c1NN(c1ccc(Cl)cc1Cl)N2	1.4	-24	128	-32	97	47
CCCn1c(C)cc(C(=O)COC(=O)CN=C2NS(=O)(=O)c3ccccc32)c1C	1	-2	96	4	95	6
Cc1c(OCc2ccc([N+](=O)[O-])cc2)ccc2c3c(c(=O)oc12)CCC3	0.87	-7	108	-6	105	192*
CCCCSc1nc2c(cnn2-c2ccccc2)c(=O)n1N	4.7*	4	141*	-46	88	168*
O=C(O)c1cc(N/N=C/c2cccs2)ccc1Cl	1.9	·	108	-12	130	152*
O=c1[nH]c(SCc2ccccc2F)nc2ccccc12	1.2	0	105	-7	97	-2
COc1cccc(NC(C)C(=O)Nc2cc([N+](=O)[O-])ccc2Cl)c1 (stereo not given)	1.2	·	96	4	105	4
O=C(Nc1ccc(Cl)cc1)N1CCSCC1	1.4	·	102	-2	90	0
Cc1cccc(C)c1NC(=O)CC(NCCc1ccccc1)C(=O)O (stereo not given)	1.2	·	103	-3	91	8
COC(=O)CC1C(=O)NCCN1Cc1cn(-c2ccc(C)cc2)nc1-c1cccc(C)c1 (stereo not given)	0.8	-34	101	-3	98	15
COc1ccc(CC(=O)Nc2nnc(C(C)(C)C)s2)cc1OC	1.1	·	78	23	90	12
Cc1ccc(-c2nc(C=Nc3ccccc3)c(O)o2)cc1	2.2	15	121	-22	97	41
O=C(Nc1cccc(-c2nc3ccccc3o2)c1)c1cccnc1	0.96	18	101	-3	92	-12
Cc1noc(C)c1NC(=O)Nc1ccc2c(c1)CC(=O)N([C@@H](C)CO)C[C@@H](C)[C@@H](CN(C)C(=O)Nc1cccc3ccccc13)O2	·	3	·	·	·	·
CCCOc1ccc(OCCSc2nnc(N)s2)cc1	1.9	0	115	-17	97	-5
COc1cccc(NC(=O)C(=S)NC2CCCCC2)c1	7*	10	130*	-34	79	156*
CCC(=O)Nc1cc(C(=O)OC(C(=O)c2ccc(C)c(C)c2)c2ccccc2)ccc1C (stereo not given)	0.7	·	99	1	103	-3
CC(=O)/C(N=Nc1ccc2c(c1)OCCO2)=C(\C)O	2	16	82	19	44	16
Nc1nc(CSC(=S)N2CCOCC2)nc(Nc2ccccc2)n1	1.7	10	131*	-35	122	42
COc1cc(/C=N/N=C2/NC(=O)C(CC(=O)O)S2)ccc1OCc1ccc(Cl)cc1 (stereo not given)	2.5	0	130*	-33	107	84
Cc1ccc(NC(=O)c2ccccc2)s1	6.6*	·	116	-18	71	160*
O=C(/C=C/c1ccc(Cl)cc1)Nc1nccs1	8.5*	·	109	-10	67	184*
COc1ccc(Cn2c(SCC#N)nc3ccc(N4CCOCC4)cc3c2=O)cc1	2.9	6	136*	-40	121	60
COc1cc(/C=C2/NC(=O)N(Cc3ccccc3F)C2=O)cc(OC)c1O	0.8	·	109	-11	99	-1
SMILES	NF-kB expr up	Pf gamet viab	STAT1 activator	STAT1 inh	STAT3 activator	APP 5'UTR act
CC(C)C(=O)Nc1ccc(C(=O)NNC(=S)NC(=O)c2ccco2)cc1	·	-20	·	·	·	·
COc1ccc2nc(NC3=NCCC3)sc2c1	2.6	·	136*	-39	89	51
Cc1ccccc1-n1c(SC/C(O)=C(\C#N)c2nc3ccccc3[nH]2)nnc1-c1ccncc1	0.56	·	90	9	133*	-9
CC(C)(C)c1nnc(NC(=S)Nc2ccccc2)s1	3.6*	13	140*	-41	96	92
CS(=O)(=O)N1CCN(c2ccccc2[N+](=O)[O-])CC1	0.94	·	102	-5	102	-8
CC(=O)Nc1nc(C2COc3ccccc3O2)cs1 (stereo not given)	5*	·	145*	-50	89	168*
CN1c2ccccc2N(C)C1(C)c1cccc2ccccc12	0.58	-8	97	3	96	-7
CCCc1cc(=O)[nH]c(SCCCCN2C(=O)c3ccccc3C2=O)n1	0.92	-4	97	4	107	-9
C#CCOC(=O)Nc1cc(C)n(-c2ccccc2)n1	·	20	·	·	·	·
COCCn1c(C)cc(C(=O)CSc2nc3ccccc3c(=O)[nH]2)c1C	1.7	20	142*	-46	106	23
O=C(c1ccc(S(=O)(=O)N2CCCCC2)cc1)N1CCN(CCN2C(=O)c3cccc4cccc(c34)C2=O)CC1	1.1	3	102	-5	82	-11
c1ccc(-c2cc(N3CCCCCC3)n[nH]2)cc1	1.4	·	130*	-33	99	28
CN1CCN(/N=C/c2ccc(OCc3ccccc3)cc2)CC1	·	-9	·	·	·	·
CCO[C@H]1OC(C(N)=O)=C[C@@H](C(C)(C)C)[C@@H]1CCCO	·	-2	·	·	·	·
CC(=O)Oc1ccc(C(=O)Nc2cc(C)on2)cc1	·	0	·	·	·	·
O=C(/C=C/c1ccccc1)NC(NC(=S)Nc1cc(Cl)ccc1Cl)C(Cl)(Cl)Cl (stereo not given)	0.98	-11	97	3	95	7
O=C(COC(=O)c1ccc([N+](=O)[O-])s1)Nc1ncc(C(F)(F)F)cc1Cl	0.9	-26	94	6	101	-1
O=C(/C=C/Nc1ccc(F)cc1)c1cccs1	·	·	80	22	64	160*
Cn1ncc2c1ncn1nc(CCc3ccccc3)nc21	3.8*	20	142*	-46	103	29
CC1(C)CC(=O)C2=C(C1)N1C(=C(C#N)C2c2ccc(Cl)cc2)N=C(N)c2ccccc21 (stereo not given)	0.49	·	105	-6	129	1
COc1ccc(Nc2oc(-c3ccccc3)nc2C#N)cc1	1.8	-5	132*	-39	99	39
N#C/C(=C\c1ccc(OCc2ccc(C(=O)O)cc2)cc1)C(=O)N1CCOCC1	7*	-14	38	69*	24	-56
O=C(O)c1ccc(N2CC3CC(C2)c2cccc(=O)n2C3)c(NC(=S)Nc2ccc(Br)cc2)c1 (stereo not given)	3.9*	-5	95	4	83	12
Cc1ccccc1OCc1nc2ccccc2[nH]1	4.2*	-4	130*	-33	83	131
[O-]/[N+](=C\c1ccncc1)c1ccc(Br)cc1	4.5*	·	122	-24	101	95
SMILES	NF-kB expr up	Pf gamet viab	STAT1 activator	STAT1 inh	STAT3 activator	APP 5'UTR act
C(=C\c1ccccc1)/C=N/Nc1nc2ccccc2[nH]1	4.5*	5	148*	-53	108	137*
Cc1nc2sc(-c3ccccc3)cc2c(=O)n1/N=C/N(C)C	2.4	4	147*	-53	90	103
COC(=O)C1=C(C)N(Cc2ccccc2)C(=O)/C1=C\c1ccco1	·	-11	·	·	·	·
CCOc1ccc2nc3sc(C(=O)N4CCOCC4)c(N)c3cc2c1	3	-3	85	17	53	220*
Cc1nn(-c2ccccc2)c(N)c1N=Nc1ccc2ccccc2c1	3.9*	-23	140*	-44	107	76
Nc1cc(N)cc(C(=O)OCC(=O)Nc2cc(S(=O)(=O)N3CCCCC3)ccc2Cl)c1	0.99	-2	99	0	103	-2
O=C(O)c1c(-c2ccc(Cl)cc2)cn2ccccc12	2.1	·	135*	-38	112	16
COc1ccc(Br)cc1C(=O)Nc1cccc(NC(=O)c2ccco2)c1	0.3	16	94	6	82	-24
